Measured values published in publication PMC3747510 (Scientific Reports, 2013).
Residue numbers refer to the chain shown, from its start. In brackets after ≈: the same amount, converted by molar mass. Read-outs that look alike come from different tables or passages of the source.

Legend:
E. coli = experiment: Broth microdilution MIC, E. coli; assay type: cell-based; conditions: Escherichia coli
Method in brief: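 Broth microdilution per CLSI M7-A7 in Mueller Hinton broth. About […] E. coli was exposed to serial test-compound dilutions for 24 h at 37°C. MIC was the lowest concentration suppressing visible growth. Ampicillin was used to monitor susceptibility.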

HEK 293 = experiment: Cell proliferation assay; assay type: cell-based; conditions: Homo sapiens, HEK293, read-out: IC50, Human cell lines, HEK 293
Method in brief: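 Cells in DMEM/10% FBS, 37°C, 5% CO2. Seeded from 1 × 10^5 cells/mL and allowed to adhere overnight. Test compound added at 2.5–100 μg/mL (0.5% DMSO final), five wells per concentration. Incubated 0, 24, 48 or 72 h, then 4 h with MTS/PMS (20:1), and A492 read. DMSO and medium-only controls. IC50 by nonlinear regression against log concentration.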

SpLeuRS Y332D = target: T1, SpLeuRS Y332D (Streptococcus pneumoniae serotype 4, UniProt Q97SS0, Y332D); experiment: Aminoacylation by SpLeuRS Y332D mutant; assay type: biochemical; conditions: 50 μM ZCL039
T1 sequence (Q97SS0 1-833 Y332D): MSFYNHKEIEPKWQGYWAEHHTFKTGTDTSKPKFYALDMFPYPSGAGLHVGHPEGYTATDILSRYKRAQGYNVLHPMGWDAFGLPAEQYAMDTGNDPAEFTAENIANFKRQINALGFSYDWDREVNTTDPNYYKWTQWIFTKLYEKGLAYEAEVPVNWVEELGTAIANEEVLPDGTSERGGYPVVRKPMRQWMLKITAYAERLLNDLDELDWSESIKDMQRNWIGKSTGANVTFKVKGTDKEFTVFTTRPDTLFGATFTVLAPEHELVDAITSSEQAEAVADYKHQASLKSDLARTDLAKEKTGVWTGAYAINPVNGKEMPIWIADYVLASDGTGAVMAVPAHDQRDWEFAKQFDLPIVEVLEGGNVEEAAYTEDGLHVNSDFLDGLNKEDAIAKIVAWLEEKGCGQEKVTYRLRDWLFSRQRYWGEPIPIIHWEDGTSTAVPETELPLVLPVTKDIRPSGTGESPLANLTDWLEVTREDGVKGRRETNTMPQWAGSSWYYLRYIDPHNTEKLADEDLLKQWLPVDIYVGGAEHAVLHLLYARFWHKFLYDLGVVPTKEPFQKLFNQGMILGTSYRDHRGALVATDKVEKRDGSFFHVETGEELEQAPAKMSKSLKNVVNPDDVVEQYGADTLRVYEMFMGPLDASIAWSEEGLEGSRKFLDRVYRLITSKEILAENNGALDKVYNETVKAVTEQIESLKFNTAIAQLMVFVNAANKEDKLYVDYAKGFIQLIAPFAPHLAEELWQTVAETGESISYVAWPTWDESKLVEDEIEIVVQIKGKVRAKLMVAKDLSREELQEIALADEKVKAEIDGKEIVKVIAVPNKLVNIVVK
Method in brief: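 Aminoacylation at 37°C, started with 4 mM ATP. Point mutants were made by site-directed mutagenesis. The MmLinker chimera has CP1 Lys226–Thr411 replaced by a nonapeptide. Means of three independent experiments.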

SpLeuRS = target: T2, SpLeuRS (Streptococcus pneumoniae serotype 4, UniProt Q97SS0); experiment: Inhibitory kinetics of SpLeuRS aminoacylation; assay type: biochemical; conditions: for Ki: 2 nM SpLeuRS
T2 sequence (Q97SS0 1-833): T1 sequence (Q97SS0 1-833 Y332D) with D332Y
Method in brief: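 Test compound at 0, 2 or 8 μM. Substrate-velocity data were linearized by reciprocal fitting into Lineweaver-Burk plots to derive kinetic constants and inhibition mode.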

[1] = system: E. coli strains containing pET30a-eclrs; experiment: MIC upon overexpression of EcLeuRS; assay type: cell-based, Escherichia coli; conditions: induced by IPTG
Method in brief: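 E. coli transformants carrying pET30a-eclrs, with the empty pET30a vector strain as control. Both were induced with 10 μM IPTG and tested by broth microdilution in Mueller Hinton broth (37°C, 24 h). MICs were read as the lowest concentration without visible growth and compared between the two strains.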

OB1OCc2ccc(C(O)c3ccccc3)cc21 (stereo not drawn) [ZCL039, [6-(1-phenyl-1-hydroxylmethyl)]-1,3-dihydro-1-hydroxy-2,1-benzoxaborole] showed an MIC (E. coli; 24 h, read-out: MIC, Bacteria, E. coli) of 60 µg/mL (≈ 250 µM), an MIC (E. coli; read-out: MIC, E. coli strains containing pET30a) of 60 µg/mL (≈ 250 µM) and an IC50 (HEK 293) greater than 200000 nM. The “Effect on synthetic activity of Y332D mutant” value (SpLeuRS Y332D) was “did not affect”, the “kcat of SpLeuRS, substrate ATP” value (SpLeuRS; +2 μM ZCL039) was 6.35 ± 0.65 s⁻¹ and the “kcat of SpLeuRS, substrate Leu” value (SpLeuRS; +2 μM ZCL039) was 6.44 ± 0.55 s⁻¹. For the same molecule, the “kcat of SpLeuRS, substrate SptRNALeu” value (SpLeuRS; +2 μM ZCL039) was 6.62 ± 0.48 s⁻¹, the “kcat of SpLeuRS, substrate ATP” value (SpLeuRS; +8 μM ZCL039) was 2.80 ± 0.32 s⁻¹ and the “kcat of SpLeuRS, substrate Leu” value (SpLeuRS; +8 μM ZCL039) was 2.61 ± 0.16 s⁻¹. The “kcat of SpLeuRS, substrate SptRNALeu” value (SpLeuRS; +8 μM ZCL039) was 2.89 ± 0.24 s⁻¹, the Ki (SpLeuRS; substrate ATP) was 2630 ± 260 nM and the Ki (SpLeuRS; substrate Leu) was 2650 ± 220 nM. The “Mode of inhibition with respect to ATP and Leu” value (SpLeuRS; Km unaffected, maximum rates decreased) was “noncompetitive”, the “Mode of inhibition with regard to tRNALeu” value (SpLeuRS; apparent Km and rate both reduced) was “uncompetitive” and the “Increase in the MIC, pET30a-eclrs vs pET30a” value [1] was “over 4 fold”.
